According to ChEMBL document CHEMBL1157017, “Synthesis and pharmacological evaluation of new 5-(cyclo)alkyl-5-phenyl- and 5-spiroimidazolidine-2,4-dione derivatives. Novel 5-HT1A receptor agonist with potential antidepressant and anxiolytic activity” (Eur J Med Chem, 2010):
pKi: −log10 of the molar value. The source made the active and inactive calls. The rule behind the calls is not given here.

How the values were obtained:
[1] = target: T1, 5-hydroxytryptamine receptor 1A (Rattus norvegicus) (UniProt P19327); assay: Antagonist activity at postsynaptic 5HT1A receptor in rat brain cerebral cortex at 20 ug/ml; assay type: functional, tissue-based; conditions: filed as antagonist
T1 sequence (whole entry): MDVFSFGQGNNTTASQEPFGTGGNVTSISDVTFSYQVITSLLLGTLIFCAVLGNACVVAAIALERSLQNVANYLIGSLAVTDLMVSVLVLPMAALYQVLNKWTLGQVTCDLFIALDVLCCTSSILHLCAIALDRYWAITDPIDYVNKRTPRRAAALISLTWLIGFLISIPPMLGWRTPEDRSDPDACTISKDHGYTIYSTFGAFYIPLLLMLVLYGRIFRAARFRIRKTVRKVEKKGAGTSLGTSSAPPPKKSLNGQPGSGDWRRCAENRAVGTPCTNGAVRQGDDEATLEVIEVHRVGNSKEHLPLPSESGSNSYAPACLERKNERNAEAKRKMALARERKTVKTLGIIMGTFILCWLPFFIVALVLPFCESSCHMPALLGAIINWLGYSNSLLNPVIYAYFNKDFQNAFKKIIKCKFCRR

[2] = target: T2, 5-hydroxytryptamine receptor 1A (Rattus norvegicus, UniProt P19327); assay: Displacement of [3H]8OH-DPAT from 5HT1A in rat brain cerebral cortex; assay type: tissue-based
T2 sequence (P19327 whole entry): T1 sequence (whole entry)
Procedure, shortened: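 Rat cerebral cortex membranes (9 mg wet weight) in 50 mM Tris-HCl pH 7.7 with pargyline, CaCl2 and 0.1% ascorbic acid. Incubated 15 min at 37 °C with 1 nM [3H]-8-OH-DPAT and compound at 10^-10–10^-4 M. Nonspecific binding defined with serotonin. GF/B filtration and scintillation counting, in duplicate, with iterative curve fitting.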

Mus musculus [3] = assay: Anxiolytic-like activity in Swiss albino mouse assessed as number of punished crossing at 10 mg/kg, ip after 60 mins by four-plate test (RVb = 3.8 +/- 0.2); assay type: functional; conditions: route intraperitoneal
Mus musculus [4] = assay: Anxiolytic-like activity in Swiss albino mouse assessed as number of punished crossing at 20 mg/kg, ip after 60 mins by four-plate test (RVb = 3.8 +/- 0.2); assay type: functional; conditions: route intraperitoneal
Mus musculus [5] = assay: Anxiolytic-like activity in Swiss albino mouse assessed as number of punished crossing at 30 mg/kg, ip after 60 mins by four-plate test (RVb = 3.8 +/- 0.2); assay type: functional; conditions: route intraperitoneal
[6] = target: T1, 5-hydroxytryptamine receptor 1A (Rattus norvegicus); assay: Antagonist activity at presynaptic 5HT1A receptor in rat brain cerebral cortex at 20 ug/ml; assay type: functional, tissue-based; conditions: filed as antagonist
[7] = target: 5-hydroxytryptamine receptor 2A (Rattus norvegicus, UniProt P14842); assay: Displacement of [3H]ketanserin from 5HT2A in rat brain cerebral cortex; assay type: tissue-based
5-hydroxytryptamine receptor 2A, sequence (P14842 whole entry): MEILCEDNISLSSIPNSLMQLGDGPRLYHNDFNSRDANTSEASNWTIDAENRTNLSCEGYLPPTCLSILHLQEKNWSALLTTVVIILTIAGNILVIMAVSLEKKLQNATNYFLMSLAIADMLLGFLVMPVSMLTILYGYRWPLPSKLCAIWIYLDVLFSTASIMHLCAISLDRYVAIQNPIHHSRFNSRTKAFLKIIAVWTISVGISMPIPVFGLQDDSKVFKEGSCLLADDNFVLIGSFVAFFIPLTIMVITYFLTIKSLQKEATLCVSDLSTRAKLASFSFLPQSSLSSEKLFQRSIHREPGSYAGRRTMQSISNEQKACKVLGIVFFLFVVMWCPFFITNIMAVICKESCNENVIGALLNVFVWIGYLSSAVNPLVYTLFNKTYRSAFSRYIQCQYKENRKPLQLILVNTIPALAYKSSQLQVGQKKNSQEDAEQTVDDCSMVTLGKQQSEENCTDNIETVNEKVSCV
Procedure, shortened: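 Rat cerebral cortex membranes in 50 mM Tris-HCl pH 7.7 were incubated 20 min at 37 °C with 0.6 nM [3H]-ketanserin and compound at 10^-10–10^-4 M. Mianserin served as displacer. Filtration through GF/B, scintillation counting, in duplicate, with iterative curve fitting.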

[8] = target: 5-hydroxytryptamine receptor 2A (Rattus norvegicus) (UniProt P14842); assay: Antagonist activity at postsynaptic 5HT2A receptor in rat brain cerebral cortex at 20 ug/ml; assay type: functional, tissue-based; conditions: filed as antagonist
5-hydroxytryptamine receptor 2A (Rattus norvegicus), sequence (P14842 whole entry): as above

D(2) dopamine receptor = D(2) dopamine receptor (Rattus norvegicus, UniProt P61169); assay: Displacement of [3H]spiperone from dopamine D2 receptor in rat brain striatum
D(2) dopamine receptor, sequence (P61169 whole entry): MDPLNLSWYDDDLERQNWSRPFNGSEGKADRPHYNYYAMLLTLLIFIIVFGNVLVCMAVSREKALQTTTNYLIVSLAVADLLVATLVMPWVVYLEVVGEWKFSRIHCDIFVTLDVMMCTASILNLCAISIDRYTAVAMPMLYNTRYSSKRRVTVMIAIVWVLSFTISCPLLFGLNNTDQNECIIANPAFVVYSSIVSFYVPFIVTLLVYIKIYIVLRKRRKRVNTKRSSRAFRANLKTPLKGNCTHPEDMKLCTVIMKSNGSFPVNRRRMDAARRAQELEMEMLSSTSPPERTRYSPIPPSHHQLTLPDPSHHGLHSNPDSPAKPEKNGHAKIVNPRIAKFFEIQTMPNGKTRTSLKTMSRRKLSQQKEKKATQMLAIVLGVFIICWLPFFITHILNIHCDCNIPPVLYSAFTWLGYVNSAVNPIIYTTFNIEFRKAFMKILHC

[9] = target: T1, 5-hydroxytryptamine receptor 1A (Rattus norvegicus); assay: Agonist activity at presynaptic 5HT1A receptor in rat brain cerebral cortex at 20 ug/ml; assay type: functional, tissue-based; conditions: filed as agonist
Mus musculus [10] = assay: Antidepressant-like activity in Swiss mouse assessed as immobilization time at 5 mg/kg, ip after 30 mins by forced swim test (RVb = 181.4 +/- 4.9 s); assay type: functional; conditions: route intraperitoneal
[11] = target: T1, 5-hydroxytryptamine receptor 1A (Rattus norvegicus); assay: Agonist activity at postsynaptic 5HT1A receptor in rat brain cerebral cortex at 20 ug/ml; assay type: functional, tissue-based
Mus musculus [12] = assay: Antidepressant-like activity in Swiss mouse assessed as immobilization time at 20 mg/kg, ip after 30 mins by forced swim test (RVb = 181.4 +/- 4.9 s); assay type: functional; conditions: route intraperitoneal
Mus musculus [13] = assay: […] in Swiss albino mouse assessed as number of […] crossing of the light beam during 30 mins at 10 mg/kg, ip measured after 30 mins postdose […] (RVb = 249.2 +/- 21); assay type: functional; conditions: route intraperitoneal
Mus musculus [14] = assay: Anxiolytic-like activity in Swiss albino mouse assessed as number of punished crossing at 5 mg/kg, ip after 30 mins by four-plate test (RVb = 3.8 +/- 0.2); conditions: route intraperitoneal
Mus musculus [15] = assay: Anxiolytic-like activity in Swiss albino mouse assessed as number of punished crossing of the light beam during 6 mins at 10 mg/kg, ip measured after 30 mins postdose (RVb = 107.1 +/- 8.5); conditions: route intraperitoneal
Mus musculus [16] = assay: Antidepressant-like activity in Swiss mouse assessed as immobilization time at 10 mg/kg, ip after 30 mins by forced swim test (RVb = 181.4 +/- 4.9 s); assay type: functional; conditions: route intraperitoneal
Mus musculus [17] = assay: […] in Swiss albino mouse assessed as number of […] crossing of the light beam during 6 mins at 20 mg/kg, ip measured after 30 mins postdose […] (RVb = 107.1 +/- 8.5); assay type: functional; conditions: route intraperitoneal
Mus musculus [18] = assay: […] in Swiss albino mouse assessed as number of […] crossing of the light beam during 30 mins at 20 mg/kg, ip measured after 30 mins postdose […] (RVb = 249.2 +/- 21); assay type: functional; conditions: route intraperitoneal
Mus musculus [19] = assay: Anxiolytic-like activity in Swiss albino mouse assessed as number of punished crossing at 30 mg/kg, ip after 60 mins by four-plate test (RVb = 4.2 +/- 0.4); assay type: functional; conditions: route intraperitoneal
Mus musculus [20] = assay: Anxiolytic-like activity in Swiss albino mouse assessed as number of punished crossing at 20 mg/kg, ip after 60 mins by four-plate test (RVb = 4.2 +/- 0.4); assay type: functional; conditions: route intraperitoneal
Mus musculus [21] = assay: Anxiolytic-like activity in Swiss albino mouse assessed as number of punished crossing at 10 mg/kg, ip after 60 mins by four-plate test (RVb = 4.2 +/- 0.4); assay type: functional; conditions: route intraperitoneal
[22] = Agonist activity at presynaptic 5HT1A receptor in brain cerebral cortex at 20 ug/ml
Mus musculus [23] = assay: […] in Swiss albino mouse assessed as number of […] crossing of the light beam during 30 mins at 20 mg/kg, ip measured after 30 mins postdose […] (RVb = 210.7 +/- 17.7); assay type: functional; conditions: route intraperitoneal
Mus musculus [24] = assay: Antidepressant-like activity in Swiss mouse assessed as immobilization time at 20 mg/kg, ip after 30 mins by forced swim test (RVb = 167.1 +/- 6.7 s); assay type: functional; conditions: route intraperitoneal
Mus musculus [25] = assay: […] in Swiss albino mouse assessed as number of […] crossing of the light beam during 30 mins at 10 mg/kg, ip measured after 30 mins postdose […] (RVb = 210.7 +/- 17.7); assay type: functional; conditions: route intraperitoneal
Mus musculus [26] = assay: […] in Swiss albino mouse assessed as number of […] crossing of the light beam at 20 mg/kg, ip measured after 30 mins postdose […] (RVb = 94.8 +/- 4.1); conditions: route intraperitoneal
Mus musculus [27] = assay: Antidepressant-like activity in Swiss mouse assessed as immobilization time at 10 mg/kg, ip after 30 mins by forced swim test (RVb = 167.1 +/- 6.7 s); assay type: functional; conditions: route intraperitoneal
Mus musculus [28] = assay: […] in Swiss albino mouse assessed as number of […] crossing of the light beam during 6 mins at 10 mg/kg, ip measured after 30 mins postdose […] (RVb = 94.8 +/- 4.1); assay type: functional; conditions: route intraperitoneal

| Activity [1] | pKi [2] | pKi [7] | Activity [8] | pKi (D(2) dopamine receptor) | Activity [9] | SMILES | also measured |
| --- | --- | --- | --- | --- | --- | --- | --- |
| Antagonist | 7.89 | 7.11 | – | – | – | O=C1NC(c2ccccc2)(C2CC2)C(=O)N1CCCN1CCN(c2cccc(Cl)c2)CC1 (racemic) | Activity (Mus musculus [3]): 3.8; Activity (Mus musculus [4]): 3.9; Activity (Mus musculus [5]): 3.7; Activity [6]: Antagonist |
| – | 7.01 | 7.52 | Antagonist | 4.81 | – | O=C1NC2(CCc3ccccc32)C(=O)N1CCCN1CCN(c2ccccc2)CC1 (racemic) | – |
| Antagonist | 7.31 | 6.19 | – | – | Agonist | COc1ccccc1N1CCN(CCCN2C(=O)NC3(CCc4ccccc43)C2=O)CC1 (racemic) | – |
| – | 6.46 | 7.46 | Antagonist | 5.74 | – | O=C1NC2(CCCc3ccccc32)C(=O)N1CCCN1CCN(c2cccc(Cl)c2)CC1 (racemic) | – |
| – | 6.34 | 7.16 | – | – | – | CC1(c2ccccc2)NC(=O)N(CCCN2CCN(c3ccccc3)CC2)C1=O (racemic) | – |
| – | 7.06 | 7.60 | Antagonist | 6.17 | – | O=C1NC2(CCCc3ccccc32)C(=O)N1CCCN1CCN(c2ccccc2)CC1 (racemic) | – |
| – | 7.64 | 6.55 | – | – | Agonist | COc1ccccc1N1CCN(CCCN2C(=O)NC3(CCCc4ccccc43)C2=O)CC1 (racemic) | Time (Mus musculus [10]): 161.2 s; Activity ([11]; filed as agonist): Agonist; Time (Mus musculus [12]): 103.1 s; Activity (Mus musculus [13]): 212.9; Activity (Mus musculus [3]): 5.9; Activity (Mus musculus [14]): 3.9; Activity (Mus musculus [15]): 110; Time (Mus musculus [16]): 121.4 s; Activity (Mus musculus [17]): 111.6; Activity (Mus musculus [18]): 225.3; Activity (Mus musculus [4]): 4.4 |
| – | 7.33 | 6.14 | – | – | Agonist | COc1ccccc1N1CCN(CCCN2C(=O)NC(C)(c3ccccc3)C2=O)CC1 (racemic) | Activity [11]: inactive |
| Antagonist | 7.42 | 7.28 | Antagonist | 5.21 | Agonist | O=C1NC2(CCc3ccccc32)C(=O)N1CCCN1CCN(c2cccc(Cl)c2)CC1 (racemic) | Activity (Mus musculus [19]): 4.2; Activity (Mus musculus [20]): 4.2; Activity (Mus musculus [21]): 4 |
| Antagonist | 7.54 | 6.51 | – | 5.41 | – | CC1(c2ccccc2)NC(=O)N(CCCN2CCN(c3cccc(Cl)c3)CC2)C1=O (racemic) | Activity [22]: inactive |
| – | 7.17 | 7.00 | – | – | – | O=C1NC(c2ccccc2)(C2CC2)C(=O)N1CCCN1CCN(c2ccccc2)CC1 (racemic) | Activity [11]: inactive; Activity [22]: inactive |
| – | 7.96 | 6.15 | – | – | Agonist | COc1ccccc1N1CCN(CCCN2C(=O)NC(c3ccccc3)(C3CC3)C2=O)CC1 (racemic) | Activity [11]: inactive |
| – | – | – | – | – | – | CN(C)CCCN1c2ccccc2CCc2ccccc21 [IMIPRAMINE] | Activity (Mus musculus [23]): 141.6; Time (Mus musculus [24]): 107.8 s; Activity (Mus musculus [25]): 208.7; Activity (Mus musculus [26]): 89.1; Time (Mus musculus [27]): 149.1 s; Activity (Mus musculus [28]): 94.4 |
